Measurements: ChEMBL document CHEMBL1139240, “Synthesis, cytotoxic activity, DNA topoisomerase-II inhibition, molecular modeling and structure-activity relationship of 9-anilinothiazolo[5,4-b]quinoline derivatives” (Bioorg Med Chem, 2009)
Blank lines part the entries; values can stand above or below the compound they belong to.

Tests used:
SW-620 = test: Cytotoxicity against human SW620 cells after 72 hrs by MTT assay; type: functional, cell-based; details: SW-620, 72 h
In short: (§1)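 Cells seeded at 4.5 to 5.0 × 10^4 cells/mL/well in 24-well plates, exposed to compounds in DMSO for 72 h. MTT in PBS pH 7.2 added, formazan dissolved in DMSO, absorbance read at 540 nm. % growth inhibition = (1 − treated/untreated absorbance) × 100. Three independent experiments in quadruplicate.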

HeLa = test: Cytotoxicity against human HeLa cells after 72 hrs by MTT assay; type: functional, cell-based; in short: as §1
K562 = test: Cytotoxicity against human K562 cells after 72 hrs by MTT assay; type: functional, cell-based; details: K562, 72 h; in short: as §1
SW480 = test: Cytotoxicity against human SW480 cells after 72 hrs by MTT assay; type: functional, cell-based; details: SW480, 72 h; in short: as §1
[1] = target: DNA topoisomerase 2-alpha (Homo sapiens, UniProt P11388); test: Inhibition of human DNA topoisomerase 2-mediated Crithidia fasciculata kDNA decatenation using ethidium bromide staining by agarose gel electrophoresis
Sequence of DNA topoisomerase 2-alpha (P11388 whole entry): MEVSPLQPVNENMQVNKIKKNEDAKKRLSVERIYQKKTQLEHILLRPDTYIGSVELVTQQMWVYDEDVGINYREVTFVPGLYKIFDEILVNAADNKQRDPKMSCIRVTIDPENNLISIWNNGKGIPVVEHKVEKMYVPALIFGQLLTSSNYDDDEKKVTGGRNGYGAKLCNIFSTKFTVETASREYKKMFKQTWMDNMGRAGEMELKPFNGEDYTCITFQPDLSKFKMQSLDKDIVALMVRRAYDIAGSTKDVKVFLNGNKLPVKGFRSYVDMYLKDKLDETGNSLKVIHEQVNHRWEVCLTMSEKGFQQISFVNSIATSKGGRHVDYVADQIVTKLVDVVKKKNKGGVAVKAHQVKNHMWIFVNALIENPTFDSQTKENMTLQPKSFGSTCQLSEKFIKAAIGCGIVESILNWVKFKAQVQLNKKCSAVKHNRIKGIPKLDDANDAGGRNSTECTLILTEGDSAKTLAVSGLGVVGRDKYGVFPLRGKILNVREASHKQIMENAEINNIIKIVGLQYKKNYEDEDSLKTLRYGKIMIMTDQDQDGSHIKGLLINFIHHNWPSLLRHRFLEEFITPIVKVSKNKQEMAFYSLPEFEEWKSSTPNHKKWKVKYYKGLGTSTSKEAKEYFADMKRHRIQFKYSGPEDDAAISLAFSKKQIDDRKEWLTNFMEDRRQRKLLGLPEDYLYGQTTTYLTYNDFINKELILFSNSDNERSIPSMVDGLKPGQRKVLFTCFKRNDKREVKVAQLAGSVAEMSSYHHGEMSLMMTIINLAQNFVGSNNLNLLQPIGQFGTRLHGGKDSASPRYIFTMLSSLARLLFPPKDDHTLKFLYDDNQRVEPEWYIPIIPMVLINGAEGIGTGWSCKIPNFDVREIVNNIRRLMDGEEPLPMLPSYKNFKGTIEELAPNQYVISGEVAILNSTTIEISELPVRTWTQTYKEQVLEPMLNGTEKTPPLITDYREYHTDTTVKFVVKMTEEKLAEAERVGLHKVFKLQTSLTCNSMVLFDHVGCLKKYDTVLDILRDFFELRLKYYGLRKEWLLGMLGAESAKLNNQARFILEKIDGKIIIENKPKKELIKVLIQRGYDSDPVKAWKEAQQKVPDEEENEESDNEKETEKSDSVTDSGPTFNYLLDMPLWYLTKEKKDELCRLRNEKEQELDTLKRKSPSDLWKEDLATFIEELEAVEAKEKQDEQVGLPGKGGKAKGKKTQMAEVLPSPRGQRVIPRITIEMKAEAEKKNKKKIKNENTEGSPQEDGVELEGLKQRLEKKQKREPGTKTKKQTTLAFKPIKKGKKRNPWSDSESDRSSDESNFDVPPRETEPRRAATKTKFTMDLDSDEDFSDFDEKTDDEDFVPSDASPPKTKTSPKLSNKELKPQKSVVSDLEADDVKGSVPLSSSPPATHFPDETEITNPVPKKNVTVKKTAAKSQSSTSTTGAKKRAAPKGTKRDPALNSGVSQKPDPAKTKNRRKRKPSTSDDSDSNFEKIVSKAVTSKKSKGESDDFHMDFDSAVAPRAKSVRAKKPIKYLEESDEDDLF
In short: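 Crithidia fasciculata kDNA (5 µg/mL) with 4 units human Topo II in 30 mM Tris–HCl pH 7.6, 60 mM NaCl, 8 mM MgCl2, 15 mM 2-mercaptoethanol, 3 mM ATP, 8% DMSO, 30 min at 37 °C. Proteinase K follows, then chloroform/isoamyl extraction and agarose gel with ethidium bromide. Decatenated plus linear DNA quantified densitometrically as % of total. Screened at 160 µM, IC50 from 1–160 µM curves.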

IC50 [1]: 64.3 µM
Compound: CSc1nc2c(Nc3cccc(O)c3)c3ccccc3nc2s1
IC50 (SW-620): > 80 µM | IC50 (HeLa): > 80 µM | IC50 (K562): > 80 µM | IC50 (SW480): > 80 µM

Compound: CCN(CC)CCCNc1nc2c(Nc3cccc(C#N)c3)c3ccccc3nc2s1
IC50 (SW-620): 19.7 µM | IC50 (HeLa): 19.2 µM | IC50 (K562): 12.9 µM | IC50 (SW480): 11.5 µM

IC50 [1]: 18 µM
Compound: CSc1nc2c(Nc3cc(N)cc(CO)c3)c3ccccc3nc2s1
IC50 (SW-620): > 80 µM | IC50 (HeLa): > 80 µM | IC50 (K562): > 80 µM | IC50 (SW480): > 80 µM

Compound: CCN(CC)CCNc1nc2c(Nc3ccc(Cl)cc3)c3ccccc3nc2s1
IC50 (SW-620): 12.2 µM | IC50 (HeLa): 10.2 µM | IC50 (K562): 7.26 µM | IC50 (SW480): 12.6 µM

IC50 [1]: 169 µM
Compound: CCN(CC)CCNc1nc2c(Nc3ccccc3)c3ccccc3nc2s1
IC50 (SW-620): 21.6 µM | IC50 (HeLa): 16 µM | IC50 (K562): 16.8 µM | IC50 (SW480): 37.7 µM

Compound: c1ccc(Nc2c3ccccc3nc3sc(N4CCCCC4)nc23)cc1
IC50 (SW-620): > 80 µM | IC50 (HeLa): > 80 µM | IC50 (K562): > 80 µM | IC50 (SW480): > 80 µM

Compound: CCN(CC)CCNc1nc2c(Nc3cccc(Cl)c3)c3ccccc3nc2s1
IC50 (SW-620): 17.8 µM | IC50 (HeLa): 9.12 µM | IC50 (K562): 12.2 µM | IC50 (SW480): 14.3 µM

Compound: CCN(CC)CCNc1nc2c(Nc3ccc(C#N)cc3)c3ccccc3nc2s1
IC50 (SW-620): 16.5 µM | IC50 (HeLa): 15.2 µM | IC50 (K562): 8.36 µM | IC50 (SW480): 14.2 µM

Compound: Clc1c2ccccc2nc2sc(N3CCOCC3)nc12
IC50 (SW-620): > 80 µM | IC50 (HeLa): > 80 µM | IC50 (K562): > 80 µM | IC50 (SW480): > 80 µM

Compound: CCN(CC)CCNc1nc2c(Nc3cccc(C#N)c3)c3ccccc3nc2s1
IC50 (SW-620): 14.6 µM | IC50 (HeLa): 13.3 µM | IC50 (K562): 12.5 µM | IC50 (SW480): 13.1 µM

Compound: CSc1nc2c(Nc3cccc(C(C)=O)c3)c3ccccc3nc2s1
IC50 (SW-620): > 80 µM | IC50 (HeLa): > 80 µM | IC50 (K562): > 80 µM | IC50 (SW480): > 80 µM

Compound: CN1CCN(c2nc3c(Nc4ccccc4)c4ccccc4nc3s2)CC1
IC50 (SW-620): > 80 µM | IC50 (HeLa): 60.7 µM | IC50 (K562): 73 µM | IC50 (SW480): 41.8 µM

IC50 [1]: 16.7 µM
Compound: CSc1nc2c(Nc3cccc(N)c3)c3ccccc3nc2s1
IC50 (SW-620): > 80 µM | IC50 (HeLa): > 80 µM | IC50 (K562): > 80 µM | IC50 (SW480): > 80 µM

Compound: c1ccc(Nc2c3ccccc3nc3sc(N4CCOCC4)nc23)cc1
IC50 (SW-620): > 80 µM | IC50 (HeLa): > 80 µM | IC50 (K562): > 80 µM | IC50 (SW480): > 80 µM

Compound: CSc1nc2c(Nc3ccccc3)c3ccccc3nc2s1
IC50 (SW-620): > 80 µM | IC50 (HeLa): > 80 µM | IC50 (K562): > 80 µM | IC50 (SW480): > 80 µM

Compound: CSc1nc2c(Nc3cccc(/C(C)=N\O)c3)c3ccccc3nc2s1
IC50 (SW-620): 39.4 µM | IC50 (HeLa): 34.2 µM | IC50 (K562): 32.8 µM | IC50 (SW480): 37.3 µM

Compound: CCN(CC)CCNc1nc2c(Nc3ccc(OC)cc3)c3ccccc3nc2s1
IC50 (SW-620): 16.4 µM | IC50 (HeLa): 13.6 µM | IC50 (K562): 10.9 µM | IC50 (SW480): 12 µM

Compound: CCN(CC)CCNc1nc2c(Nc3cccc(OC)c3)c3ccccc3nc2s1
IC50 (SW-620): 20 µM | IC50 (HeLa): 19.2 µM | IC50 (K562): 23.5 µM | IC50 (SW480): 11.5 µM

IC50 [1]: 9.94 µM
Compound: COc1cc(NS(C)(=O)=O)ccc1Nc1c2ccccc2nc2ccccc12 [AMSACRINE]
IC50 (SW-620): 16.7 µM | IC50 (HeLa): 9.5 µM | IC50 (K562): 19.9 µM | IC50 (SW480): 27.7 µM

Compound: CSc1nc2c(Nc3ccccc3)c3cc(F)ccc3nc2s1
IC50 (SW-620): > 80 µM | IC50 (HeLa): > 80 µM | IC50 (K562): > 80 µM | IC50 (SW480): > 80 µM

Compound: CN1CCN(c2nc3c(Cl)c4ccccc4nc3s2)CC1
IC50 (SW-620): > 80 µM | IC50 (HeLa): > 80 µM | IC50 (K562): > 80 µM | IC50 (SW480): > 80 µM

Compound: CCOC(=O)c1cccc(Nc2c3ccccc3nc3sc(SC)nc23)c1
IC50 (SW-620): > 80 µM | IC50 (HeLa): > 80 µM | IC50 (K562): > 80 µM | IC50 (SW480): > 80 µM

IC50 [1]: 15.4 µM
Compound: CSc1nc2c(Nc3cccc(C(F)(F)F)c3)c3ccccc3nc2s1
IC50 (SW-620): 62.3 µM | IC50 (HeLa): 43.3 µM | IC50 (K562): 67.1 µM | IC50 (SW480): 65.1 µM

Compound: COc1ccc(Nc2c3cc(F)ccc3nc3sc(SC)nc23)cc1
IC50 (SW-620): > 80 µM | IC50 (HeLa): > 80 µM | IC50 (K562): 54.9 µM | IC50 (SW480): > 80 µM

Compound: Clc1c2ccccc2nc2sc(N3CCCCC3)nc12
IC50 (SW-620): > 80 µM | IC50 (HeLa): > 80 µM | IC50 (K562): > 80 µM | IC50 (SW480): > 80 µM

Compound: CCN(CC)CCCNc1nc2c(Nc3ccc(Cl)cc3)c3ccccc3nc2s1
IC50 (SW-620): 7.48 µM | IC50 (HeLa): 8.82 µM | IC50 (K562): 3.36 µM | IC50 (SW480): 4.92 µM

IC50 [1]: 12.3 µM
Compound: CNc1cccc(Nc2c3ccccc3nc3sc(SC)nc23)c1
IC50 (SW-620): > 80 µM | IC50 (HeLa): 46.2 µM | IC50 (K562): 46.9 µM | IC50 (SW480): > 80 µM

Compound: CSc1nc2c(Nc3cccc(C#N)c3)c3cc(F)ccc3nc2s1
IC50 (SW-620): > 80 µM | IC50 (HeLa): > 80 µM | IC50 (K562): 55.4 µM | IC50 (SW480): > 80 µM

IC50 [1]: 29.6 µM
Compound: CSc1nc2c(Nc3cccc(NC(C)=O)c3)c3ccccc3nc2s1
IC50 (SW-620): > 80 µM | IC50 (HeLa): > 80 µM | IC50 (K562): > 80 µM | IC50 (SW480): > 80 µM

IC50 [1]: 40.9 µM
Compound: CCN(CC)CCCNc1nc2c(Nc3cccc(Cl)c3)c3ccccc3nc2s1
IC50 (SW-620): 10.2 µM | IC50 (HeLa): 7.46 µM | IC50 (K562): 9.84 µM | IC50 (SW480): 7.91 µM

IC50 [1]: 20.5 µM
Compound: CSc1nc2c(Nc3ccc(Cl)cc3)c3ccccc3nc2s1
IC50 (SW-620): > 80 µM | IC50 (HeLa): > 80 µM | IC50 (K562): 79.5 µM | IC50 (SW480): > 80 µM

Compound: CCN(CC)CCCNc1nc2c(Nc3ccccc3)c3ccccc3nc2s1
IC50 (SW-620): 16.6 µM | IC50 (HeLa): 6.27 µM | IC50 (K562): 7.52 µM | IC50 (SW480): 6.9 µM

Compound: CCN(CC)CCCNc1nc2c(Nc3ccc(C#N)cc3)c3ccccc3nc2s1
IC50 (SW-620): 29.2 µM | IC50 (HeLa): 24.2 µM | IC50 (K562): 12.9 µM | IC50 (SW480): 22.7 µM

IC50 [1]: 21.2 µM
Compound: CSc1nc2c(Nc3cccc(Cl)c3)c3ccccc3nc2s1
IC50 (SW-620): > 80 µM | IC50 (HeLa): 69.4 µM | IC50 (K562): 80.3 µM | IC50 (SW480): > 80 µM

Compound: COc1cccc(Nc2c3cc(F)ccc3nc3sc(SC)nc23)c1
IC50 (SW-620): 12.2 µM | IC50 (HeLa): 15.8 µM | IC50 (SW480): 13.7 µM

Compound: CSc1nc2c(Nc3ccc(C#N)cc3)c3cc(F)ccc3nc2s1
IC50 (SW-620): > 80 µM | IC50 (HeLa): > 80 µM | IC50 (SW480): > 80 µM
